# The full list was thinned out, with hits kept by preference.
# CTSL1 counter – cathepsin L1 inhibition, PFM18AAP counter-screen; AID 1906; recombinant F. hepatica cathepsin L1, Z-Leu-Arg-MCA fluorescence; inhibition, % at 5.96 µM; actives 0.49% (n = 300,000);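 active = inhibition above the mean of all tested compounds plus 3 SD, set per screening campaign, cut at about 17% in these data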;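 also: 0% = plate median of test compound wells and 100% = 1 µM Z-Phe-Ala-diazomethylketone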
# UPR XBP1 act – adaptive UPR (XBP1) activation; CHO-XBP1 luciferase reporter, IRE1-XBP1 UPR activation, luminescence; percent of tunicamycin response, DMSO as zero; activation, % at 20 µM; actives 0.33% (n = 330,000); AID 463104;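 active = versus positive control, 20 µM dose yields 30% or more activation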;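 also: 100% = tunicamycin at 10 µg/mL and 0% = DMSO only wells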
#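 Material: CHO cell line with stable XBP1 luciferase reporter; buffer or medium: F12 medium containing 10% fetal bovine serum; compound: single point, 20 µM final compound, 1% DMSO; incubation: 6 h treatment, 37 °C; measured by: glow luminescence from Steady-Glo reagent; evaluation: activation, % of tunicamycin; control set: tunicamycin high, DMSO low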
# CHOP inhibitor – inhibitors of CHOP induction in ER stress response; inhibition, % at 10 µM; actives 3.8% (n = 220,000); CHO-K1 CHOP-promoter luciferase, tunicamycin-induced, 15-18 h; AID 2732;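 active = compounds that reduced the stress-induced luciferase reporter signal by more than about 70% of percent inhibition, limit read from the data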;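 also: 0% = tunicamycin plus vehicle and 100% = wells without tunicamycin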
# UCH37 inh – human UCH37 deubiquitinating enzyme inhibition | Q9Y5K5 | inhibition, % (concentration not given with the values) | actives 0.33% (n = 330,000) | purified proteasome/UCH37, Ub-AMC cleavage fluorescence;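 active = mean inhibition over replicate wells above about 20%, limit read from the data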;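 also: 0% = compound-free wells with enzyme and 100% = wells lacking proteasome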
# Target sequence (Q9Y5K5 whole entry, looked up): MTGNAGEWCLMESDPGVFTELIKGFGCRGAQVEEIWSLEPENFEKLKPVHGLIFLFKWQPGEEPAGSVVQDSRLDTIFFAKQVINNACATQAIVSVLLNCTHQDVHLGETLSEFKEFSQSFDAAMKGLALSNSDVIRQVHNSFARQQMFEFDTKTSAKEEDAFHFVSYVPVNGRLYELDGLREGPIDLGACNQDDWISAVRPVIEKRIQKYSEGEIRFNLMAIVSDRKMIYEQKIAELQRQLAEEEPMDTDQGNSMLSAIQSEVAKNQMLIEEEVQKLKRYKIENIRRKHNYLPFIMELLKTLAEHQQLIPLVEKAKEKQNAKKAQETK
#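 Schedule: 30 min plus 25 min, room temperature / Material: human UCH37 within purified proteasomes / Technique: AMC fluorescence intensity at 355/460 nm / Buffer or medium: pH 7.4 Tris-HCl (50 mM) with ovalbumin, ATP-MgCl2, DTT / Controls: wells without proteasome as full block, compound-free enzyme plus substrate as uninhibited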
# CHOP UPR activ – apoptotic UPR (CHOP) activation | CHO-CHOP luciferase reporter, luminescence; percent of tunicamycin response over DMSO baseline | activation, % at 10 µM | actives 0.34% (n = 330,000);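 active = at 10 µM dose, activation of 40% or more, normalized to positive control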;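 also: 100% = tunicamycin at 10 µg/mL and 0% = DMSO alone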
#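 Test system: CHO-CHOP cells, stable luciferase reporter of PERK-eIF2a-CHOP signalling | Quantity: 500 CHO-CHOP cells per well | Buffer or medium: F12 plus 10% serum | Compound dosing: 10 µM single point, 0.5% DMSO | Schedule: 6 h compound treatment, 37 °C | Signal: Luciferase luminescence | Control set: Tunicamycin high control, DMSO low control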
# CHOP confirm – confirmation of CHOP induction inhibitors. shares compounds with CHOP inhibitor. CHO-CHOP promoter luciferase reporter, tunicamycin-induced, luminescence. inhibition, % at 10 µM. actives 45% (n = 2,100). AID 504437;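 active = mean of three repeat readings of reporter signal inhibition above a set limit, cut at about 70% in these data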;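 also: 0% = tunicamycin plus vehicle and 100% = wells lacking tunicamycin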
# CHOP UPR conf – confirmation of apoptotic unfolded protein response (CHOP) activators; shares compounds with CHOP UPR activ; CHO-CHOP cells, CHOP-luciferase reporter luminescence; percent of tunicamycin response, DMSO as zero; activation, % at 10 µM; actives 64% (n = 1,000); in the data active = activation above about 33%;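 also: 0% = DMSO wells and 100% = tunicamycin 10 µg/mL wells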
# UPR XBP1 confirm – confirmation of adaptive unfolded protein response (XBP1) activators; shares compounds with UPR XBP1 act; CHO-XBP1 IRE1-XBP1 luciferase reporter, luminescence; AID 485299; actives 63% (n = 1,000); activation, % at 20 µM;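 active = reporter signal at least 30% of the positive control's activation in two or more of four replicate wells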;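 also: plate controls were DMSO negative control for no effect and tunicamycin 10 µg/mL positive control for full effect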
# UCH37 reconfirm – reconfirmed inhibitor of human deubiquitinase UCH37; AID 624100; inhibition, % at 20 µM; actives 27% (n = 480); Proteasome-bound UCH37, Ub-AMC cleavage fluorescence; shares compounds with UCH37 inh;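 active = average inhibition over replicates above about 50%, so the earlier screening hit is confirmed, limit read from the data; inactive = the rest, counted as false positives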;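 also: based on cleavage rate fitted by regression over a 30 min kinetic read; 0% = proteasome plus Ub-AMC and 100% = Ub-AMC without proteasome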
# An asterisk follows results filed as active; x = no result shown; ! = repeats disagree.
SMILES,CTSL1 counter,UPR XBP1 act,CHOP inhibitor,UCH37 inh,CHOP UPR activ,CHOP confirm,CHOP UPR conf,others
Cc1cccc(NC(=O)CCC(=O)NN=Cc2ccc(O)cc2O)c1,x,x,x,-11,x,x,x,
CC(=NOC(=O)c1c(-c2ccccc2Cl)noc1C)c1ccncc1,x,x,x,3,x,x,x,
CC(=NNC(=O)c1nnn(-c2nonc2N)c1-c1ccc2c(c1)OCO2)c1ccccc1,x,x,x,-2,x,x,x,
Cc1nnsc1C(=O)NN=Cc1cccc(C(F)(F)F)c1,x,x,x,5,x,x,x,
CCc1cccc(CC)c1NC(=O)/C(C#N)=C/c1ccccc1C(F)(F)F,-1,70*,84*,1,71*,x,72*,UPR XBP1 confirm=34*
NS(=O)(=O)c1ccc(N/N=C2/CCCCC2C2CCCCC2)c([N+](=O)[O-])c1 (stereo unspecified),2,55*,108*,x,4,115*,x,UPR XBP1 confirm=84*
Cc1nc(SCC(=O)Nc2ccc(F)cc2)c(C#N)c(C)c1CC(=O)c1ccc(Br)cc1,-1,98*,103*,0,57*,97*,35*,UPR XBP1 confirm=68*
O=C(Oc1c(CN2CCOCC2)cc(Cl)c2cccnc12)c1ccccc1,0,16,4,3,14,x,x,
O=C(CSc1nc2ccc(Nc3nc(N4CCOCC4)nc(N4CCOCC4)n3)cc2s1)Nc1ccccc1F,x,277*,x,-1,106*,x,111*,UPR XBP1 confirm=302*
CCn1c(=O)c(C(=O)Nc2nc3ccccc3[nH]2)c(O)c2ccccc21,-3,78*,x,-6,11,120*,x,UPR XBP1 confirm=14
CCCCCCCCCn1c2c(c(=N)c3c1CCC3)CCCC2,x,44*,106*,9,72*,0,79*,UPR XBP1 confirm=44*
Cc1oc2c(c1C(=O)c1ccccc1)C(=O)C(=O)c1ccccc1-2,15,-1,x,49*,67*,x,-2,UCH37 reconfirm=33
C(=NNc1nc2ccccc2[nH]1)c1ccccn1,x,x,x,2,x,x,x,
Cc1ccc(C(=O)ONc2ccc(N=NC(=O)c3ccccc3O)cc2)cc1,-5,-1,103*,27*,-1,22,x,UCH37 reconfirm=31
O=C(CC=NOCc1c(Cl)cccc1Cl)Oc1ccc(Cl)cc1Cl,x,x,x,4,x,x,x,
Clc1cc2cccnc2c2ncccc12,x,0,x,2,-3,x,x,
CCCCC(=O)/C=C/n1c(=S)oc2ccccc21,4,-1,108*,4,120*,3,21,
CC1(C)CC(=O)CC(=NNC(=O)c2cccs2)C1,x,x,x,6,x,x,x,
Nc1ccc2c(c1)C(=O)C(=O)c1ccccc1-2,112*,-8,x,99*,-8,140*,x,UCH37 reconfirm=101*
O=[N+]([O-])c1ccc(/C=N/n2c(C3CCCCC3)n[nH]c2=S)cc1,0,34*,105*,x,1,113*,x,UPR XBP1 confirm=3
CCOc1ccc(S(=O)(=O)Nc2nc3ccccc3nc2-n2ccc(=NC(=O)c3cccs3)cc2)cc1,2,4,7,-6,1,x,x,
CS(=O)(=O)c1ccc(S(=O)CC(=O)OCc2ccccc2)c([N+](=O)[O-])c1 (stereo unspecified),x,x,107*,44*,x,128*,x,UCH37 reconfirm=22
CCC1(c2ccc(F)cc2)NC(=O)N(CC(=O)Nc2ccc(-c3nc4ccc(C)cc4s3)cc2)C1=O (stereo unspecified),-2,36*,101*,-5,2,74*,x,UPR XBP1 confirm=32*
O=C(Cc1csc(Nc2nc(=S)[nH]c3ccccc23)n1)NCCCN1CCN(c2ccccc2F)CC1,3,64*,105*,1,3,85*,x,UPR XBP1 confirm=19
CCOC(=O)C1CCCN(C(=O)C2COc3ccccc3O2)C1 (stereo unspecified),x,x,x,0,x,x,x,
SMILES,CTSL1 counter,UPR XBP1 act,CHOP inhibitor,UCH37 inh,CHOP UPR activ,CHOP confirm,CHOP UPR conf,others
Cc1cccc(C(=O)N2CCCCCC2)c1,0,-3,-5,28,0,x,x,UCH37 reconfirm=42
Cc1ccc(Cl)cc1NC1=C/C(=N\S(=O)(=O)c2cccs2)c2ccccc2C1=O,60*,-6,109*,43*,-6,116*,x,UCH37 reconfirm=31
COc1cc(/C=C(\C#N)c2nc3ccccc3[nH]2)cc(Br)c1OCc1ccc(F)cc1,3,110*,104*,-18,1,84*,x,UPR XBP1 confirm=128*
N#CC(=NNc1ccc(S(=O)(=O)N2CCCCCC2)cc1)C(N)=S,x,x,x,9,x,x,x,
CCN=c1scc(-c2ccc(F)cc2)n1N=Cc1ccccn1,x,x,x,1,x,x,x,
Cn1cnc([N+](=O)[O-])c1S(=O)(=O)c1ccc(Cl)cc1,x,x,109*,49*,x,116*,x,UCH37 reconfirm=13
CSCCC(NC(=O)c1ccc(Cl)cc1)C(=O)OCC(=O)Nc1cc(Cl)ccc1C#N (stereo unspecified),-2,-1,30,-2,0,x,x,
Cc1ccc(Cc2cnc(NC(=O)/C(C#N)=C/c3ccc(-c4ccc([N+](=O)[O-])cc4)o3)s2)cc1,-2,136*,-8,9,123*,x,78*,UPR XBP1 confirm=166*
COc1ccc(Nc2nc(NCc3ccco3)nc(NN=Cc3ccccc3F)n2)cc1,x,x,x,2,x,x,x,
COc1ccc(CNC(=O)[C@@H]2CC=C[C@@H]3CCN(Cc4ccc(Cl)c(Cl)c4)C(=O)[C@@H]32)cc1,-2,-2,x,3,-2,x,x,
O=C(Nc1ccc2oc(=O)ccc2c1)c1ccc(-c2ccc(Cl)cc2)o1,-1,5,-17,-11,3,x,x,
CCCCCCCCCCCCCCCC[n+]1cccc(C(=O)N(CC)CC)c1,2,-1,108*,58*!,0,115*,x,UCH37 reconfirm=66*
COc1ccc2cc(C)c3nnc(SCC(=O)Nc4nc(-c5ccc(F)cc5)cs4)n3c2c1,-4,216*,105*,-2,160*,7,88*,UPR XBP1 confirm=216*
COc1ccc(OCc2n(CC(=O)OC3CC(C)CCC3C(C)C)c3ccccc3[n+]2C)cc1 (stereo unspecified),1,36*,97*,6,2,95*,x,UPR XBP1 confirm=32*
CCCN(CCC)C(=O)CC(c1ccccc1)c1ccc(C)cc1O (stereo unspecified),3,-4,46,5,0,x,x,
CCCCCc1ccc(OCCOCCn2c[n+](C)c3ccccc32)c(CCCCC)c1,x,x,108*,33*,x,122*,x,UCH37 reconfirm=57*
COc1ccc(Cn2c(SCc3ccccc3C)nc3cc(OC)c(OC)cc3c2=N)cc1,6,115*,107*,6,16,120*,x,UPR XBP1 confirm=61*
CC(=O)Nc1ccc(NC(=O)C(C)OC(=O)/C=C/c2cn(-c3ccccc3)nc2-c2cccnc2)cc1 (stereo unspecified),-13,36*,104*,-70,2,48,x,UPR XBP1 confirm=17
COCCn1c(SCc2ccc(Cl)cc2)nc2c1c(=O)[nH]c(=O)n2C,4,6,x,3,1,x,x,
COC(=O)c1c(NC(=O)c2ccn(C)n2)sc2c1CCC2,2,1,x,-94,2,x,x,

# Screens as filed in PubChem.
